Results taken from ChEMBL document CHEMBL4513216, “Probing the Open Global Health Chemical Diversity Library for Multistage-Active Starting Points for Next-Generation Antimalarials” (ACS Infect Dis, 2020).

Test: Toxicity liver stage against HepG2, at 10uM
Assay type: cell-based
Design: test concentration 10 uM, cell line HepG2-A16-CD81EGFP
Settings: human, HepG2-A16-CD81EGFP cells; read-out: INHIBITION
Summary of the method: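 Uninfected HepG2-A16-CD81EGFP cells, 3 × 10^3 per well, 1536-well, plated on prespotted compound at 10 μM final, parasite-free screening media added to match infected plates; puromycin 10 μM positive, DMSO 0.5% negative; run in parallel with 48 h PbLuc assay at 37 °C, 5% CO2; viability by CellTiter-Glo luminescence, normalized to controls.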

Compound: CCn1ccnc1CN(C)Cc1nc(CCC(C)C)no1
- cytotoxicity at 10 µM: 2.89%

Compound: CO[C@H]1CN(C)S(=O)(=O)[C@@]12CCN(Cc1ccccc1)C2
- cytotoxicity at 10 µM: 1.79%

Compound: CC(=O)c1cc2c(=O)[nH]c(=O)n(C)c2nc1C
- cytotoxicity at 10 µM: -2.89%

Compound: COCCNc1nc(N2CCOCC2)nc2nccnc12
- cytotoxicity at 10 µM: 4.09%

Compound: CC(C)C[C@H](NC(=O)Cn1ccc2c(Cl)cccc21)C(=O)O
- cytotoxicity at 10 µM: 5.19%

Compound: CC1CCN(C(=O)c2cn(-c3cc(N4CCSCC4)ncn3)cn2)CC1
- cytotoxicity at 10 µM: -3.75%

Compound: O=S(=O)(NCCC(O)c1cccs1)c1ccccc1 (stereo not given)
- cytotoxicity at 10 µM: -3.82%

Compound: CCS(=O)(=O)Nc1cnn(Cc2cccc(C)c2)c1
- cytotoxicity at 10 µM: 0.724%

Compound: CN1C(=O)CO[C@H]2CN(C(=O)c3ccc4c(c3)CCCC4)C[C@@H]21
- cytotoxicity at 10 µM: 5.45%

Compound: CC(C)(C)n1cc(CNC2CCN(C(=O)c3ccncc3)CC2)cn1
- cytotoxicity at 10 µM: -6.72%

Compound: CN(CCc1ccncc1)C(=O)c1sccc1OC(F)F
- cytotoxicity at 10 µM: -9.32%

Compound: CCC(=O)NCC(=O)NC(C)c1sc(-c2ccccc2F)nc1C (stereo not given)
- cytotoxicity at 10 µM: 9.65%

Compound: O=C(NCc1cccc(N2CC=CC2)c1)NCC(F)(F)F
- cytotoxicity at 10 µM: 8.89%

Compound: CCc1ccc(C2COCCN2C(=O)Nc2cccc(C(C)=O)c2)o1 (stereo not given)
- cytotoxicity at 10 µM: -7.13%

Compound: CS(=O)(=O)NCC1CCCN(c2ccc(C#N)cn2)C1 (stereo not given)
- cytotoxicity at 10 µM: -11.1%

Compound: Cc1ccc(NC(=O)CNc2cccc(C(N)=O)c2C)c(C)c1
- cytotoxicity at 10 µM: 17.6%

Compound: Cn1ccnc1CN(Cc1cccnc1)CC1CCCO1 (stereo not given)
- cytotoxicity at 10 µM: 15.2%

Compound: N#Cc1cccnc1NCCC1CCN(CC(F)(F)F)CC1
- cytotoxicity at 10 µM: 11%

Compound: Cn1cnn(CC(=O)NCc2ccccc2F)c1=O
- cytotoxicity at 10 µM: 2.4%

Compound: O=C(Cc1ccc(-n2cnnn2)cc1)Nc1nncs1
- cytotoxicity at 10 µM: 5.47%

Compound: COc1cc(C(C)=O)ccc1SCC(=O)Nc1ccc(C)cn1
- cytotoxicity at 10 µM: 4.43%

Compound: CCN(Cc1ccoc1)C(=O)c1ccc(C)c(S(N)(=O)=O)c1
- cytotoxicity at 10 µM: -4.63%

Compound: CNS(=O)(=O)CC(=O)N(Cc1ccsc1)c1ccccc1
- cytotoxicity at 10 µM: -2.4%

Compound: Cc1cnn(CC2CCCN2c2ncnc3c2CCC3)c1 (stereo not given)
- cytotoxicity at 10 µM: 7.84%

Compound: CCOc1ccc(CN(C)C(C)C(=O)Nc2cc(C)no2)cc1 (stereo not given)
- cytotoxicity at 10 µM: 10.6%

Compound: Cc1nc2c(c(N3CC=CC3)n1)CCN(c1ncccc1C(N)=O)CC2
- cytotoxicity at 10 µM: -10.2%

Compound: CCCc1nnc(C(=O)N(C)Cc2ccc(OC)cc2)o1
- cytotoxicity at 10 µM: 2.64%

Compound: CCC(CO)N(Cc1ccco1)C(=O)c1ccc(F)cc1Cl (stereo not given)
- cytotoxicity at 10 µM: -0.247%

Compound: CCN1CC(C(=O)NCCc2csc(-c3ccncc3)n2)CC1=O (stereo not given)
- cytotoxicity at 10 µM: -5.64%

Compound: Cc1n[nH]c(CN2CCN(C(=O)C3CCC3)[C@@H]3CS(=O)(=O)C[C@@H]32)n1
- cytotoxicity at 10 µM: -10.8%

Compound: CC(C)(C)C1CCC(NCCN2CCOCC2)CC1 (stereo not given)
- cytotoxicity at 10 µM: 0.741%

Compound: Cc1ncsc1CCN(C)C(=O)CN1CC2(CCCC2)CC1=O
- cytotoxicity at 10 µM: 2.19%

Compound: Cc1ccc(N(CC(=O)NCc2nnc3n2CCC3)S(C)(=O)=O)cc1
- cytotoxicity at 10 µM: -4.66%

Compound: COc1nccnc1-c1cc(NC2CCNCC2)nc2[nH]ccc12
- cytotoxicity at 10 µM: -10.7%

Compound: C[C@@H]1CN(c2nc3c(cc2C(N)=O)CCC3)CC[C@@]1(O)C1CCC1
- cytotoxicity at 10 µM: 0.186%

Compound: Cc1cc(C(=O)N2CCCC(c3nccn3C)C2)cc(S(N)(=O)=O)c1C (stereo not given)
- cytotoxicity at 10 µM: 5.5%

Compound: Cc1nc(N2C[C@H]3CC[C@@H](C2)N3)nc2cc(S(C)(=O)=O)ccc12
- cytotoxicity at 10 µM: -7.71%

Compound: CN(Cc1cnn(C)c1)C(=O)NCCc1ccc2c(c1)OCCO2
- cytotoxicity at 10 µM: -15.4%

Compound: O=C(c1ccc(Cn2ccccc2=O)o1)N1CCC2(CC1)OCCO2
- cytotoxicity at 10 µM: -12.8%

Compound: CCc1nc(C2CCCN2CC(=O)NCCOc2ccccc2)no1 (stereo not given)
- cytotoxicity at 10 µM: -16.4%

Compound: Cn1cc(C(=O)N2CCN(Cc3ccsc3)CC2)cn1
- cytotoxicity at 10 µM: -10%

Compound: CCOCC1CN(Cc2cccs2)Cc2nn(C)cc21 (stereo not given)
- cytotoxicity at 10 µM: -75.2%

Compound: CC(C)N1CCO[C@H]2CN(C(=O)c3ccccn3)C[C@H]21
- cytotoxicity at 10 µM: -67.6%

Compound: CC(C)(C)c1ccc(CN2C[C@H]3CC(O)C[C@H]3C2)c(OCC(N)=O)c1 (stereo not given in full)
- cytotoxicity at 10 µM: 2.71%

Compound: CC(C)(C)c1cc(CN2C[C@@H]3CC[C@H]2CN(Cc2ccccn2)C3)n[nH]1
- cytotoxicity at 10 µM: -0.123%
